Tests used:
Format in all cases: functional
K562 = assay: Growth inhibition of human K562 cells at 10 uM after 48 hrs by coulter counter analysis; details: K562, 48 h, read-out: GI
Summary of the method: (§1)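 Single-dose NCI 60-line panel screen of test compounds. Cells grown in RPMI 1640 with 10% FBS. Compounds dissolved in DMSO, then diluted in phosphate buffer saline (final DMSO below 1%). Wells run in duplicate at 6 × 10⁴ cells/ml. Controls held PBS and DMSO at matching dilutions. Incubation 48 h at 37 °C under humidified 5% CO2. Cells diluted tenfold in saline and counted by Coulter counter. Percent growth inhibition taken from mean-graph of treated-cell growth.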

RPMI-8226 = assay: Growth inhibition of human RPMI8226 cells at 10 uM after 48 hrs by coulter counter analysis; details: RPMI-8226, 48 h, read-out: GI; summary of the method: as §1
SR = assay: Growth inhibition of human SR cells at 10 uM after 48 hrs by coulter counter analysis; details: read-out: GI
Summary of the method: (§2)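 Single-dose screen in the NCI 60 cell line panel. Cells grown in RPMI 1640 with 10% FBS. Compounds dissolved in DMSO and diluted in phosphate buffered saline, final DMSO under 1%. Duplicate wells seeded from culture at 6 × 10⁴ cells/ml. Incubated 48 h at 37 °C, humidified, 5% CO2. Cells diluted tenfold in saline and Coulter-counted. Percent growth inhibition computed against PBS/DMSO controls.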

A549 = assay: Growth inhibition of human A549/ATCC cells at 10 uM after 48 hrs by coulter counter analysis; details: A549, 48 h, read-out: GI; summary of the method: as §1
EKVX = assay: Growth inhibition of human EKVX cells at 10 uM after 48 hrs by coulter counter analysis; details: read-out: GI; summary of the method: as §1
HOP-62 = assay: Growth inhibition of human HOP62 cells at 10 uM after 48 hrs by coulter counter analysis; details: HOP-62, 48 h, read-out: GI; summary of the method: as §1
HOP-92 = assay: Growth inhibition of human HOP92 cells at 10 uM after 48 hrs by coulter counter analysis; details: HOP-92, 48 h, read-out: GI; summary of the method: as §1
NCI-H226 = assay: Growth inhibition of human NCI-H226 cells at 10 uM after 48 hrs by coulter counter analysis; details: NCI-H226, 48 h, read-out: GI; summary of the method: as §1
NCI-H23 = assay: Growth inhibition of human NCI-H23 cells at 10 uM after 48 hrs by coulter counter analysis; details: NCI-H23, 48 h, read-out: GI; summary of the method: as §1
NCI-H322M = assay: Growth inhibition of human NCI-H322M cells at 10 uM after 48 hrs by coulter counter analysis; details: read-out: GI; summary of the method: as §1
NCI-H460 = assay: Growth inhibition of human NCI-H460 cells at 10 uM after 48 hrs by coulter counter analysis; details: NCI-H460, 48 h, read-out: GI; summary of the method: as §1
HCT-116 = assay: Growth inhibition of human HCT116 cells at 10 uM after 48 hrs by coulter counter analysis; details: HCT-116, 48 h, read-out: GI; summary of the method: as §1
HT-29 = assay: Growth inhibition of human HT-29 cells at 10 uM after 48 hrs by coulter counter analysis; details: HT-29, 48 h, read-out: GI; summary of the method: as §1
KM12 = assay: Growth inhibition of human KM12 cells at 10 uM after 48 hrs by coulter counter analysis; details: KM12, 48 h, read-out: GI; summary of the method: as §1
SW-620 = assay: Growth inhibition of human SW620 cells at 10 uM after 48 hrs by coulter counter analysis; details: SW-620, 48 h, read-out: GI; summary of the method: as §2
SF-295 = assay: Growth inhibition of human SF295 cells at 10 uM after 48 hrs by coulter counter analysis; details: SF-295, 48 h, read-out: GI; summary of the method: as §1
SNB-75 = assay: Growth inhibition of human SNB75 cells at 10 uM after 48 hrs by coulter counter analysis; details: SNB-75, 48 h, read-out: GI; summary of the method: as §2
U-251 = assay: Growth inhibition of human U251 cells at 10 uM after 48 hrs by coulter counter analysis; details: U-251, 48 h, read-out: GI; summary of the method: as §2
SK-MEL-28 = assay: Growth inhibition of human SK-MEL-28 cells at 10 uM after 48 hrs by coulter counter analysis; details: SK-MEL-28, 48 h, read-out: GI; summary of the method: as §1
SK-MEL-5 = assay: Growth inhibition of human SK-MEL-5 cells at 10 uM after 48 hrs by coulter counter analysis; details: SK-MEL-5, 48 h, read-out: GI; summary of the method: as §1
OVCAR-3 = assay: Growth inhibition of human OVCAR3 cells at 10 uM after 48 hrs by coulter counter analysis; details: OVCAR-3, 48 h, read-out: GI; summary of the method: as §1
OVCAR-5 = assay: Growth inhibition of human OVCAR5 cells at 10 uM after 48 hrs by coulter counter analysis; details: OVCAR-5, 48 h, read-out: GI; summary of the method: as §1
OVCAR-8 = assay: Growth inhibition of human OVCAR8 cells at 10 uM after 48 hrs by coulter counter analysis; details: OVCAR-8, 48 h, read-out: GI; summary of the method: as §1
[1] = Growth inhibition of human NCI-ADR-RES cells at 10 uM after 48 hrs by coulter counter analysis; details: read-out: GI; summary of the method: as §1
786-0 = assay: Growth inhibition of human 786-0 cells at 10 uM after 48 hrs by coulter counter analysis; details: 786-0, 48 h, read-out: GI; summary of the method: as §1
ACHN = assay: Growth inhibition of human ACHN cells at 10 uM after 48 hrs by coulter counter analysis; details: read-out: GI; summary of the method: as §1
CAKI-1 = assay: Growth inhibition of human Caki1 cells at 10 uM after 48 hrs by coulter counter analysis; details: CAKI-1, 48 h, read-out: GI; summary of the method: as §1
SN12C = assay: Growth inhibition of human SN12C cells at 10 uM after 48 hrs by coulter counter analysis; details: read-out: GI; summary of the method: as §1
UO-31 = assay: Growth inhibition of human UO31 cells at 10 uM after 48 hrs by coulter counter analysis; details: UO-31, 48 h, read-out: GI; summary of the method: as §2
PC-3 = assay: Growth inhibition of human PC3 cells at 10 uM after 48 hrs by coulter counter analysis; details: PC-3, 48 h, read-out: GI; summary of the method: as §1
DU-145 = assay: Growth inhibition of human DU145 cells at 10 uM after 48 hrs by coulter counter analysis; details: DU-145, 48 h, read-out: GI; summary of the method: as §1
MDA-MB-231 = assay: Growth inhibition of human MDA-MB-231 cells at 10 uM after 48 hrs by coulter counter analysis; details: MDA-MB-231, 48 h, read-out: GI; summary of the method: as §1
BT-549 = assay: Growth inhibition of human BT549 cells at 10 uM after 48 hrs by coulter counter analysis; details: BT-549, 48 h, read-out: GI; summary of the method: as §1
T47D = assay: Growth inhibition of human T47D cells at 10 uM after 48 hrs by coulter counter analysis; details: read-out: GI; summary of the method: as §2
MDA-MB-468 = assay: Growth inhibition of human MDA-MB-468 cells at 10 uM after 48 hrs by coulter counter analysis; details: MDA-MB-468, 48 h, read-out: GI; summary of the method: as §1
CCRF-CEM = assay: Growth inhibition of human CCRF-CEM cells at 10 uM after 48 hrs by coulter counter analysis; details: read-out: GI; summary of the method: as §1

`CCOC(=O)c1sc(NC(=O)CCN2CCN(C)CC2)nc1C` gave an inhibition of growth at 10 µM (K562) of less than 10%, an inhibition of growth at 10 µM (RPMI-8226) of less than 10% and an inhibition of growth at 10 µM (SR) of 20.3%. For the same compound, the inhibition of growth at 10 µM (A549) was less than 10%, the inhibition of growth at 10 µM (EKVX) was 15.9% and the inhibition of growth at 10 µM (HOP-62) was less than 10%. It also gave an inhibition of growth at 10 µM (HOP-92) of less than 10%, an inhibition of growth at 10 µM (NCI-H226) of less than 10% and an inhibition of growth at 10 µM (NCI-H23) of less than 10%. For the same compound, the inhibition of growth at 10 µM (NCI-H322M) was less than 10%, the inhibition of growth at 10 µM (NCI-H460) was less than 10% and the inhibition of growth at 10 µM (HCT-116) was less than 10%. It also gave an inhibition of growth at 10 µM (HT-29) of less than 10%, an inhibition of growth at 10 µM (KM12) of less than 10% and an inhibition of growth at 10 µM (SW-620) of less than 10%. It also gave an inhibition of growth at 10 µM (SF-295) of less than 10%, an inhibition of growth at 10 µM (SNB-75) of less than 10% and an inhibition of growth at 10 µM (U-251) of less than 10%. The inhibition of growth at 10 µM (SK-MEL-28) was less than 10%, the inhibition of growth at 10 µM (SK-MEL-5) was less than 10% and the inhibition of growth at 10 µM (OVCAR-3) was less than 10%. The inhibition of growth at 10 µM (OVCAR-5) was less than 10%, the inhibition of growth at 10 µM (OVCAR-8) was less than 10% and the inhibition of growth at 10 µM [1] was less than 10%. It also gave an inhibition of growth at 10 µM (786-0) of less than 10%, an inhibition of growth at 10 µM (ACHN) of less than 10% and an inhibition of growth at 10 µM (CAKI-1) of 12.5%. For the same compound, the inhibition of growth at 10 µM (SN12C) was less than 10%, the inhibition of growth at 10 µM (UO-31) was 19.3% and the inhibition of growth at 10 µM (PC-3) was less than 10%. It also gave an inhibition of growth at 10 µM (DU-145) of less than 10%, an inhibition of growth at 10 µM (MDA-MB-231) of less than 10% and an inhibition of growth at 10 µM (BT-549) of less than 10%. The inhibition of growth at 10 µM (T47D) was less than 10%, the inhibition of growth at 10 µM (MDA-MB-468) was 25.2% and the inhibition of growth at 10 µM (CCRF-CEM) was 96.2%.
Work on `CCOC(=O)c1sc(NC(=O)CCN2CCN(c3ccccc3)CC2)nc1C` yielded an inhibition of growth at 10 µM (K562) of less than 10%, an inhibition of growth at 10 µM (RPMI-8226) of less than 10% and an inhibition of growth at 10 µM (SR) of less than 10%. It also gave an inhibition of growth at 10 µM (A549) of less than 10%, an inhibition of growth at 10 µM (EKVX) of less than 10% and an inhibition of growth at 10 µM (HOP-62) of less than 10%. For the same compound, the inhibition of growth at 10 µM (HOP-92) was 17.5%, the inhibition of growth at 10 µM (NCI-H226) was less than 10% and the inhibition of growth at 10 µM (NCI-H23) was less than 10%. For the same compound, the inhibition of growth at 10 µM (NCI-H322M) was less than 10%, the inhibition of growth at 10 µM (NCI-H460) was less than 10% and the inhibition of growth at 10 µM (HCT-116) was less than 10%. It also gave an inhibition of growth at 10 µM (HT-29) of less than 10%, an inhibition of growth at 10 µM (KM12) of less than 10% and an inhibition of growth at 10 µM (SW-620) of less than 10%. The inhibition of growth at 10 µM (SF-295) was less than 10%, the inhibition of growth at 10 µM (SNB-75) was less than 10% and the inhibition of growth at 10 µM (U-251) was less than 10%. It also gave an inhibition of growth at 10 µM (SK-MEL-28) of less than 10%, an inhibition of growth at 10 µM (SK-MEL-5) of less than 10% and an inhibition of growth at 10 µM (OVCAR-3) of less than 10%. It also gave an inhibition of growth at 10 µM (OVCAR-5) of less than 10%, an inhibition of growth at 10 µM (OVCAR-8) of less than 10% and an inhibition of growth at 10 µM [1] of less than 10%. For the same compound, the inhibition of growth at 10 µM (786-0) was less than 10%, the inhibition of growth at 10 µM (ACHN) was less than 10% and the inhibition of growth at 10 µM (CAKI-1) was less than 10%. It also gave an inhibition of growth at 10 µM (SN12C) of less than 10%, an inhibition of growth at 10 µM (UO-31) of 19.7% and an inhibition of growth at 10 µM (PC-3) of less than 10%. It also gave an inhibition of growth at 10 µM (DU-145) of less than 10%, an inhibition of growth at 10 µM (MDA-MB-231) of less than 10% and an inhibition of growth at 10 µM (BT-549) of less than 10%. The inhibition of growth at 10 µM (T47D) was less than 10%, the inhibition of growth at 10 µM (MDA-MB-468) was less than 10% and the inhibition of growth at 10 µM (CCRF-CEM) was less than 10%.

— ChEMBL document CHEMBL2040727, “Substituted thiazoles VI. Synthesis and antitumor activity of new 2-acetamido- and 2 or 3-propanamido-thiazole analogs” (2012)
